KCNK3 block: human KCNK3 channel inhibitors, primary screen, CHO cells, FluxOR thallium flux, B-score | 340,000 tested, 0.84% active | Potassium channel subfamily K member 3 (Homo sapiens), O14649 | B-score at 10 µM | FluxOR fluorescence; stronger effect = lower value;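 active means B-score under library mean minus 4 SD, starting fluorescence ratio at most library mean plus 5 SD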;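 further: more negative B-score means stronger inhibition of thallium flux through KCNK3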
KCNQ1 pot: potentiators or activators of KCNQ1 channel, primary screen, cell-based, thallium flux, high-throughput; CHO-K1 KCNQ1, thallium flux FluxOR fluorescence; stronger effect = higher value; B-score at 10 µM; 310,000 tested, 0.35% active;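 active means fluorescence ratio B-score, a plate-corrected score, at least three library SD, with initial intensity B-score within 5 SD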
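Material: CHO-K1 cells stably expressing KCNQ1. Medium: assay buffer for compound exposure, DMSO matched across wells. Reagent: K+/Tl+ depolarizing stimulus. Compound dosing: single-concentration screen. Times: 37 °C overnight plating, 90-min dark dye load, 20-min compound pretreatment. Technique: FluxOR Tl+ flux fluorescence.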
KCNQ1 block: inhibitors of human KCNQ1 channel, primary screen, cell-based, thallium flux, high-throughput | 310,000 tested, 1.3% active | AID 2642, 2010 | CHO-K1 KCNQ1, FluxOR thallium flux fluorescence; stronger effect = higher value | B-score at 10 µM;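 active means compounds whose thallium flux B-score, printed positive for inhibition, exceeds three library SD while starting fluorescence stays within three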;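 further: channel opened by potassium depolarization with thallium stimulus after 20 min compound exposure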
KCNK9 inh: KCNK9 potassium channel inhibitors, primary screen, HEK293 cells, thallium flux | Potassium channel subfamily K member 9 (Homo sapiens), Q9NPC2 | FluxOR thallium flux fluorescence; stronger effect = lower value | B-score at 10 µM | 310,000 tested, 1.2% active | AID 488922, 2010;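 active means ratio B-score over 3 SD below the library mean, with starting fluorescence within 5 SD of its mean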;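 further: negative B-score means less thallium flux so channel inhibition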
Kir21 block: inhibitors of mouse Kir2.1 inward-rectifier potassium channel; B-score at 10 µM; AID 1672, 2009; Inward rectifier potassium channel 2 (Mus musculus), P35561; HEK293-Kir2.1, FluxOR thallium flux fluorescence; stronger effect = lower value; 310,000 tested, 0.85% active;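 active means fluorescence ratio B-score at or below minus 3 SD of library scores, with starting-brightness B-score within 2 SD, cut at about -4.2 in these data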;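 further: channel flux triggered by added potassium and thallium sulfate stimulus; B-score of peak minus minimum fluorescence over baseline after thallium stimulus; more negative B-score means stronger Kir2.1 block with less thallium influx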
hERG rescue: hERG rescue from dofetilide block, primary screen, cell-based, CHO-hERG, FluxOR thallium flux, dofetilide IC70. Voltage-gated inwardly rectifying potassium channel KCNH2 (Homo sapiens), Q12809. 310,000 tested, 0.51% active. activation (rescue from dofetilide block), less the hit threshold, % at 10 µM. dofetilide IC70 present;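 active means activation above the mean of controls blocked by dofetilide plus 5 SD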;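 further: thallium influx through hERG after potassium depolarization seen as dye fluorescence rise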
An asterisk follows results filed as active; i = inactive; / = not tested or not shown. In the library only some 3.8% were active in any assay of this set; here they are far more common.

SMILES	KCNK3 block	KCNQ1 pot	KCNQ1 block	KCNK9 inh	Kir21 block	hERG rescue
CCCCCCCNC(=O)C1(CC2CC(c3ccc(Cl)cc3)=NO2)CCN(C(=O)OC(C)(C)C)CC1 (configuration not stated)	i	i	8*	i	-0.09	-10.0
CN1C(=O)CCC2(c3ccccc3)CC=C(O)C=C12 (configuration not stated)	i	/	/	/	/	/
CC(=O)c1cccc(NC(=O)CN2C(=S)NC(C)(C)CC2C)c1 (configuration not stated)	i	i	i	i	-0.01	-13.1
CC1=CS(=O)(=O)CC1Sc1ncn[nH]1 (configuration not stated)	i	i	i	i	-0.57	4.7*
CCOC(=O)c1sc2nc(SCC(=O)N(CC)CC)n(CCCN3CCCC3=O)c(=O)c2c1C	i	i	i	i	1.79	-12.8
CCOC(=O)C1CCN(C(=O)COC(=O)CNC(=O)c2sc3ccccc3c2Cl)CC1	i	/	/	/	/	/
O=c1c2ccccc2n(CC(O)CN2CCCCC2)c2ccccc12 (configuration not stated)	i	i	i	-8.07*	0.07	-4.8
CN(C)CCCN(C(=O)c1cc(-c2cccs2)nc2ccccc12)c1nc2c(F)cccc2s1	i	i	6*	i	0.16	-28.7
O=C(Nc1ccccc1C(=O)O)c1cc(S(=O)(=O)N2CCOCC2)c(Br)s1	i	i	i	i	-0.24	-12.5
COc1ccc(OC)c(-c2cc(C(=O)N3CCc4ccccc4C3)no2)c1	i	i	6*	i	1.63	-9.6
Cn1c(SCC(=O)N2CCOCC2)nc2cccnc21	i	i	i	i	0.2	4.8*
CCCCS(=O)(=O)/C=C\C=C/S(=O)(=O)CCCC	i	14*	i	i	-1.66	-12.2
CCOc1ccc(/C=C/C2=Cc3c(sc(NC(=O)CSc4n[nH]c(N)n4)c3C#N)C(C)(C)C2)cc1	-8.8*	i	i	i	0.12	-16.2
CCOC(=O)c1nn(-c2ccc(C)cc2)cc1C(=O)c1ccccc1	i	i	i	i	0.03	-11.2
COc1ccc(CCNC(=O)CC2SC(=NCc3ccccc3OC)NC2=O)cc1 (configuration not stated)	i	i	i	i	0.72	4.9*
COCCn1nnnc1C(c1ccccc1OC)N1CCN(C(=O)c2ccco2)CC1 (configuration not stated)	i	i	i	i	1.74	-1.6
COc1ccc(C(=O)C2CCCN(Cc3c(F)ccc(F)c3F)C2)c(OC)c1 (configuration not stated)	i	i	i	i	-2.07	-4.5
O=C(Cc1c[nH]c2ccccc12)NCc1ccc(Cl)cc1Cl	i	i	i	i	-4.25*	-16.8
Cc1cccc(C)c1OCC(=O)N(Cc1ccc(N(C)C)cc1)C1CCS(=O)(=O)C1 (configuration not stated)	i	i	i	i	1.05	-9.2
CC(NCCCOc1cccc2ccccc12)c1ccccc1 (configuration not stated)	i	i	i	i	-10.3*	-17.8
CC(=O)NNc1ncnc2ccccc12	i	i	i	i	-0.23	-2.4
Cc1c(Cl)c(C(=O)NNC(=S)NCc2ccco2)nn1C	i	i	i	i	0.33	-17.5
Clc1ccc(CNc2ncnc3[nH]ncc23)cc1Cl	i	/	/	/	/	/
CC(=O)c1ccc(N2CCN(C(=O)CCS(=O)(=O)c3ccc4c(c3)NC(=O)CS4)CC2)cc1	i	i	i	i	0.13	-9.9
COC(=O)c1cc(CNC(=O)Cc2ccsc2)ccc1OC	i	i	i	i	0.01	-5.3
SMILES	KCNK3 block	KCNQ1 pot	KCNQ1 block	KCNK9 inh	Kir21 block	hERG rescue
COc1ccc(C(=O)NC(=S)N(C)C2CCCCC2)cc1	i	i	i	i	-1.43	-3.8
Cc1cccc(CN2CCN(C(=O)CN(C)C(C)C(=O)Nc3ccc(C(N)=O)cc3)CC2)c1 (configuration not stated)	i	/	/	/	/	/
CCOc1ccc(S(=O)(=O)N2CCCC(C(=O)NCCN3CCOCC3)C2)cc1Cl (configuration not stated)	i	9*	i	i	0.68	-7.3
Oc1c(Cl)cc(Cl)cc1Sc1cc(Cl)cc(Cl)c1O	/	105*	i	i	0.96	43.0*
COC(=O)N/N=C/c1cc(N=Nc2ccccc2Cl)ccc1O	i	i	i	-7.95*	0.74	-9.8
Brc1ccc(-c2noc(CCc3ccccc3)n2)o1	i	i	i	i	1.02	-9.4
COc1ccc(-c2cn3c(C)c(C(=O)N4CCCc5ccccc54)sc3n2)cc1	i	i	6*	i	-0.76	-14.9
CCCC(=O)Nc1cccc(C(=O)Nc2ccccc2OCC)c1	/	i	i	-7.8*	0.15	-8.7
Cc1ccc(CSCCNS(=O)(=O)c2ccc([N+](=O)[O-])cc2)cc1	i	i	i	i	-4.37*	-6.3
N#Cc1nc(COc2ccc(F)cc2)oc1N1CCC(Cc2ccccc2)CC1	i	i	i	i	0.05	-10.6
Nc1ccc2nc3c(=O)n(CCc4ccccc4)c(=O)[nH]c3nc2c1	i	i	8*	i	-11.1	-25.8
CCCn1nnc(NC(=O)C(c2ccccc2)c2ccccc2)n1	i	i	i	i	0.95	6.6*
CC(C)CC(O)C1CCN(C(=O)CCc2nnc(-c3ccccc3)o2)CC1 (configuration not stated)	i	i	i	i	-0.96	-0.3
O=C1CCCCC1Sc1nnc(-c2ccc3c(c2)OCO3)o1 (configuration not stated)	i	i	i	i	0.16	-12.6
COC(=O)c1[nH]c2ccc(C)cc2c1NS(=O)(=O)c1ccc(F)cc1	i	i	i	i	-5.31*	-14.4
COC(=O)c1ccc(CN2CCN(CCC(C)C)C(CCO)C2)cc1 (configuration not stated)	i	i	6*	i	-0.27	-18.4
COc1ccc(OCC(=O)NC(=S)Nc2ccc(N3CCOCC3)c(Cl)c2)cc1	i	13*	i	i	-0.05	-8.6
COc1cc2c(cc1OC)CN(C(=O)c1sccc1C)CC2	i	i	i	i	-1.61	8.7*
CCOC(=O)C1CCN(C(=O)c2ccc(NS(=O)(=O)c3ccc(F)cc3C)cc2)CC1	i	i	i	i	-0.6	-14.3
Cc1ccc(NC(=O)c2sc(Cl)nc2-c2ccccc2)cc1C	i	i	i	i	-1.58	-6.7
CCCCCCCCN1[C@@H](CC(=O)OCC)c2ccc(C(F)(F)F)cc2S1(=O)=O	i	i	6*	i	-0.21	-2.5

Source: PubChem BioAssay
